Only some compounds are listed: those with a hit (about 2% of all), similar ones and a draw of the others.
GPR7 antagonist = GPR7 receptor antagonists, primary screen, cell-based, fluorescence, single concentration | Neuropeptides B/W receptor type 1 (Homo sapiens), P48145 | GPR7-expressing cells, fluorescence antagonist assay | inhibition, % at 4.4 µM | hit rate 1.1% among 290,000; in the data active = inhibition above about 16%, passing the limit was not always enough;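 also: cells stimulated with the agonist NPW; 0% = agonist with vehicle and 100% = vehicle without agonist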
Target sequence (P48145 whole entry, looked up): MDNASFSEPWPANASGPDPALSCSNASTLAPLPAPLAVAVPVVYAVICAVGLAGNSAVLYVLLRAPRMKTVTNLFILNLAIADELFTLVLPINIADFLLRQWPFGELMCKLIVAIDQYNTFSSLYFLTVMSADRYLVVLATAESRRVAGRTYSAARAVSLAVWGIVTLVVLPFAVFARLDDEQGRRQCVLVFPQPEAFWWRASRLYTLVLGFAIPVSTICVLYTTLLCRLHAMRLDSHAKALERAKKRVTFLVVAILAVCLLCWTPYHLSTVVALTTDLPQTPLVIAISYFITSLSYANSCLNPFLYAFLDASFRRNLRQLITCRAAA
HCV NS3 hel inh = inhibitors of HCV NS3 helicase, primary screen, biochemical, Cy5 molecular beacon fluorescence. Hepatitis C virus NS3 helicase. inhibition, % at 10.9 µM. NS3 helicase DNA unwinding. hit rate 0.56% among 290,000;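 active = inhibition above the mean of all tested compounds plus 3 SD, set per campaign, cut at about 35% in these data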;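 also: 0% = DMSO wells and 100% = thioflavine S control wells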
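Assay system: hepatitis C virus NS3 helicase domain fragment enzyme. Also added: annealed dual-labelled DNA beacon duplex, ATP-started. Timing: 1 h reaction at 25 °C, ATP-initiated. Technique: Cy5 fluorescence at 0 and 60 min, beacon hairpin quenching. Evaluation: % inhibition of unwinding. Replication: one well per compound.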
FID counter = compounds displacing fluorescent DNA intercalator, primary screen, artefact control for HCV NS3 helicase inhibitor project, biochemical, FID fluorescence | DNA fluorescent intercalator displacement | inhibition, % at 7.9 µM | hit rate 0.17% among 290,000 | AID 1845, 2009; in the data active = inhibition above about 37%;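 also: 0% = vehicle and 100% = reference compound; higher means more ethidium bromide displaced from hairpin DNA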
ZTA counter = ZTA (EBV) inhibition in EBNA-1 counter-screen | hit rate 0.15% among 320,000 | P03206 | ZTA-DNA binding, fluorescence polarization | inhibition, % at 11 µM; in the data active = inhibition above about 33%
Target sequence (P03206 whole entry, looked up): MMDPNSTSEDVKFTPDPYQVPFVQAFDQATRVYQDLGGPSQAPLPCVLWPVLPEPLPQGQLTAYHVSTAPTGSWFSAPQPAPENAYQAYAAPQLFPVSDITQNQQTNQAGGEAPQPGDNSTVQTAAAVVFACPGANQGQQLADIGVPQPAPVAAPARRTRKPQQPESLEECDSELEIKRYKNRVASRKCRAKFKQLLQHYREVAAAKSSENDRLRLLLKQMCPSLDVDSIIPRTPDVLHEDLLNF
EBNA-1 inh = EBNA-1 DNA-binding inhibitors, primary screen, biochemical, fluorescence polarization. inhibition, % at 14.8 µM. hit rate 0.34% among 300,000. AID 1950, 2009; in the data active = inhibition above about 28%
GPR7 antag conf = GPR7 receptor antagonists, confirmation, cell-based, fluorescence, single concentration; inhibition, % at 4.4 µM; hit rate 52% among 2,400; AID 1952, 2009; GPR7-expressing cells, calcium fluorescence antagonist mode; shares compounds with GPR7 antagonist; in the data active = inhibition above about 24%;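 also: stimulated with the GPR7 agonist NPW; 0% = agonist plus vehicle and 100% = vehicle alone without agonist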
MCHR1 antagonist = MCHR1 antagonists in cells, counter-screen for GPR7 antagonist project, cell-based, fluorescence, human. shares compounds with GPR7 antagonist. inhibition, % at 4.4 µM. hit rate 62% among 2,400. MCHR1-expressing cells, fluorescence antagonist assay. AID 2148, 2009; in the data active = inhibition above about 22%;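 also: 0% = vehicle with agonist and 100% = vehicle without agonist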
EBNA-1 confirm = EBNA-1 DNA-binding inhibitors, retest, confirmation, biochemical, fluorescence polarization, triplicate | shares compounds with EBNA-1 inh | Recombinant EBNA-1 DBD, Cy5-DNA fluorescence polarization | inhibition, % at 14.8 µM | hit rate 35% among 830 | AID 2292, 2010;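 active = mean inhibition across replicates above a set limit taken from the earlier primary screen, cut at about 28% in these data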;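 also: plate controls were EBNA-1 protein with DMSO for no effect and wells lacking EBNA-1 for full effect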
ZTA counter trip = EBV Zta DNA binding inhibitors, counter-screen for EBNA-1 inhibitor project, biochemical, fluorescence polarization, triplicate; Zta-ZRE DNA binding, Cy5 fluorescence polarization; inhibition, % at 11.1 µM; shares compounds with EBNA-1 inh; 830 tested, under 10 active;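 active = mean inhibition over triplicates above a set limit taken from the primary EBNA-1 screen, cut at about 37% in these data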;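 also: purified full length Zta protein with Cy5 labeled ZRE DNA probe; 0% = Zta with DMSO and 100% = wells lacking Zta protein; inhibitors lower polarization by freeing the labeled DNA probe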
Numbers without * were called inactive; · = no result shown.

SMILES	GPR7 antagonist	HCV NS3 hel inh	FID counter	ZTA counter	EBNA-1 inh	GPR7 antag conf	MCHR1 antagonist	EBNA-1 confirm	ZTA counter trip
CCOc1ccc2nc3ccc4[nH]onc4c3c2c1	27.8*	-3.7	23.9	0.6	31.1*	47.9*	46.0*	8.8	-1.2
O=C(CCCN1C(=O)/C(=C/c2cccs2)SC1=S)NNC(=O)c1ccccc1O	-8.2	3.6	2.7	19.7	40.1*	·	·	20.4	7.6
NC(=O)N/N=C/c1coc2ccc(O)cc2c1=O	21.4*	-3.8	1.4	-0.7	-3.8	4.7	4.3	·	·
CCN(c1ccccc1)P(=O)(Nc1ccccc1)Nc1ccccc1	-14.2	7.5	-21.6	-6.3	3.9	·	·	·	·
CCN(c1ccccc1)S(=O)(=O)c1ccc(C(=O)N(CCCN(C)C)c2nc3c(C)cccc3s2)cc1	28.6*	-40.4	37.3*	0.5	-5.8	53.4*	52.1*	·	·
O=C(Nc1cnn(Cc2ccc(Cl)cc2)c1)c1ccc([N+](=O)[O-])cc1	5.5	-22.4	5.8	2.0	-8.9	·	·	·	·
COc1ccc(C(=O)Nc2ccc(C3(C#N)CCCC3)cc2)cc1	-11.9	-1.2	8.5	17.8	55.8*	·	·	13.5	1.9
COc1ccccc1Nc1nc(C)nc2c1oc1ccccc12	4.6	-7.8	-24.2	13.1	-3.3	·	·	·	·
CCCN(CC(=O)Nc1ccccc1OC)C(=O)c1ccncc1	0.5	4.8	-7.4	-7.2	-8.5	·	·	·	·
CCC(=O)Nc1cccc(NC(=S)NC(=O)c2cc3ccccc3o2)c1	-12.6	1.7	-3.2	2.4	30.8*	·	·	11.7	15.5
O=C(NC(=S)Nc1ccc(S(=O)(=O)N2CCCC2)cc1)c1cccs1	-2.3	6.4	-4.7	13.8	-8.0	·	·	·	·
CCCCN(C(=O)c1cccc(-n2cccc2)c1)c1c(N)n(Cc2ccccc2)c(=O)[nH]c1=O	·	·	·	22.4	30.7*	·	·	-4.5	-6.8
c1ccc(CNc2ncnc3sc4c(c23)CCCC4)nc1	9.9	3.1	-31.8	4.4	3.3	·	·	·	·
COc1ccc(OC)c(S(=O)(=O)Nc2c(C)n(C)n(-c3ccccc3)c2=O)c1	-9.1	-8.8	-7.2	3.9	-7.9	·	·	·	·
O=C(CCCSc1ccccc1)Nc1ccc(Cl)c(S(=O)(=O)N2CCOCC2)c1	·	·	·	9.7	·	·	·	·	·
O=C1NC(=S)S/C1=C/c1ccc(OC(=O)c2ccco2)cc1	27.9*	21.4	-3.6	13.6	-5.1	16.5	22.7*	·	·
O=C(Nc1nc2ccccc2s1)c1ccc([N+](=O)[O-])o1	-15.8	20.6	0.4	-7.1	7.1	·	·	·	·
CCC(=O)NC(=S)Nc1ccc(NC(=O)c2ccc(C)c([N+](=O)[O-])c2)cc1	-6.5	-17.0	7.3	1.4	43.2*	·	·	32.7*	4.7
O=C(CCc1nc2sc3c(c2c(=O)[nH]1)CCCC3)Nc1ccccc1Cl	·	·	·	7.4	38.5*	·	·	8.1	-2.2
CC(=O)Nc1nnc(SCC(=O)c2ccc3c(c2)Cc2ccccc2-3)s1	-4.9	4.8	-0.8	8.5	40.1*	·	·	43.3*	2.9
O=c1cc(C(F)(F)F)[nH]c(=S)n1-c1ccccc1	-12.5	8.6	-1.9	1.3	2.2	·	·	·	·
c1ccc(-c2cnnn2-c2ccccc2)cc1	-15.0	-6.0	-3.9	·	·	·	·	·	·
CCOc1ccc(S(=O)(=O)N2CCCCC2)cc1NC(=O)Cc1cccs1	·	·	·	-11.8	-3.8	·	·	·	·
O=C(Nc1ccc(Br)cc1)Nc1ccccc1Cl	73.0*	-8.6	5.2	-1.4	0.7	78.9*	62.8*	·	·
COc1ccc(NS(=O)(=O)c2ccc3oc(=O)ccc3c2)cc1	-6.5	3.7	-0.3	7.6	-5.3	·	·	·	·
SMILES	GPR7 antagonist	HCV NS3 hel inh	FID counter	ZTA counter	EBNA-1 inh	GPR7 antag conf	MCHR1 antagonist	EBNA-1 confirm	ZTA counter trip
COc1ccc(-c2nnn(CC(=O)N(CC(=O)NCCC(C)C)Cc3cccs3)n2)cc1OC	2.8	-1.6	-9.3	-0.9	30.3*	·	·	4.7	8.5
COC(=O)c1ccc2nc(NC(=O)CCS(=O)(=O)c3ccccc3)sc2c1	-14.8	4.5	-20.6	17.3	44.4*	·	·	51.7*	4.6
COc1ccc(C2=NN(C(=O)CSc3nc(=O)n4cccc(C)c4n3)C(c3ccc(C)cc3)C2)cc1 (stereo unspecified)	·	·	·	-2.2	5.9	·	·	·	·
O=C(Nc1ccc(S(=O)(=O)N2CCCC2)cc1)c1ccc(CN2CCc3ccccc3C2)cc1	28.4*	-73.1	20.9	-4.1	-7.0	47.3*	63.2*	·	·
CC(=O)c1ccc(NC(=O)C(C)N(C)CC(=O)Nc2ccc(N3CCOCC3)cc2)cc1 (stereo unspecified)	25.6*	8.7	-17.3	-11.2	-8.9	12.5	-1.0	·	·
O=S(=O)(NC1CCCC1)c1ccc(S(=O)(=O)N2CCc3ccccc32)cc1	46.5*	0.9	-13.7	-2.8	-5.9	61.9*	60.8*	·	·
CCC(=O)N1CCN(c2ccccc2NC(=O)COc2ccc(C(C)C)cc2)CC1	26.6*	-0.8	-55.9	13.5	72.6*	17.6	21.1	3.2	1.5
COc1ccc(CCC(=O)OCC(=O)c2c(N)n(CC(C)C)c(=O)n(C)c2=O)cc1	28.4*	-7.5	-33.8	4.6	10.4	43.7*	59.8*	·	·
COc1cccc(NC(=S)NC(=O)/C=C/c2ccc(F)cc2)c1	5.5	3.4	-5.9	-3.1	10.7	·	·	·	·
CC(C)(C)n1nc2c(c1NC(=O)c1ccccc1S(=O)(=O)C(F)F)CS(=O)(=O)C2	-5.7	0.7	-3.1	2.9	0.2	·	·	·	·
CCCCNC(=S)Nc1ccc2nc(N3CCN(CC)CC3)cc(C)c2c1	-2.6	-68.9	21.8	13.1	6.0	·	·	·	·
CCC(C)NC(=O)NC(=O)CSc1nnc(-c2ccccc2F)n1C1CC1 (stereo unspecified)	-3.1	-3.3	-37.9	-1.5	-3.5	·	·	·	·
CC(C)CCC1(CCNC(C)c2cccs2)CCOC(C)(C)C1 (stereo unspecified)	23.3*	-14.1	20.2	-7.5	2.0	15.9	4.8	·	·
COCCn1c(=NC(=O)CSCC(=O)N2CCOCC2)sc2ccccc21	-19.4	11.3	-19.9	12.1	6.5	·	·	·	·
COc1ccc(C(CNC(=O)C(C)c2ccc3cc(OC)ccc3c2)N(C)C)cc1 (stereo unspecified)	-3.9	-29.4	16.0	-1.8	-7.1	·	·	·	·

From PubChem BioAssay
